The record followed here is ChEMBL document CHEMBL2150869, “Superpotent [Dmt¹] dermorphin tetrapeptides containing the 4-aminotetrahydro-2-benzazepin-3-one scaffold with mixed μ/δ opioid receptor agonistic properties” (J Med Chem, 2011).

Test [1] has as its target T1, Opioid receptors; mu and delta (Mus musculus, UniProt P42866+P32300). Nature of the test: Agonist activity at MOR/DOR in NMRI mouse frontal cortex assessed as reduction in spinal cord network activity by electrophysiology assay. Format: functional, tissue-based. The essentials:
(§1)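 Primary neuronal networks from frontal cortex or spinal cord grown on microelectrode array neurochips for 4 weeks to 3 months. Accumulating concentrations from 1 fM to 100 μM (nine steps), each recorded for 1 h at 37 °C, pH 7.4. Spike rate and burst duration taken from the last 30 min stable phase in 60 s bins. EC50 obtained by logistic dose-response fitting.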

For test [2], the target named is Mu-type opioid receptor (Rattus norvegicus, UniProt P33535). Nature of the test: Displacement of [3H]naloxone from MOR in rat brain homogenates by liquid scintillation counting. Format: tissue-based.
Chain of Mu-type opioid receptor (Rattus norvegicus, UniProt P33535) (P33535 whole entry): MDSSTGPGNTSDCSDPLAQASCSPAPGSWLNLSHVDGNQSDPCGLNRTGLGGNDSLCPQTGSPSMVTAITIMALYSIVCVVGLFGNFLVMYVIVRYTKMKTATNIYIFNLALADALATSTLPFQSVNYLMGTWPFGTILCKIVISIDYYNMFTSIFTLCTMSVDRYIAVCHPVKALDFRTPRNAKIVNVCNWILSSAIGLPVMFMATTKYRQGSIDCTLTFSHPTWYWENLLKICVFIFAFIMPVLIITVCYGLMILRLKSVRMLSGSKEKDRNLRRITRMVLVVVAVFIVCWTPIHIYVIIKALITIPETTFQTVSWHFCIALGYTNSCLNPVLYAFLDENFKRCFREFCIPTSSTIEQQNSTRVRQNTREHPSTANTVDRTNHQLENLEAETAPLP
Test [3] concerns the target Opioid receptors; mu and delta (Mus musculus) (UniProt P42866+P32300). Nature of the test: Agonist activity at MOR/DOR in NMRI mouse frontal cortex or spinal cord networks assessed as reduction in spinal cord network activity by electrophysiology assay relative to gabapentin. Format: functional, tissue-based. Also noted: scale not given: the % may be the effect or the level left.

For test [4], the target named is T1, Opioid receptors; mu and delta. The test can be described thus: Agonist activity at MOR/DOR in NMRI mouse spinal cord assessed as reduction in spinal cord network activity by electrophysiology assay. Format: functional. Put shortly: as §1
The target in test [5] is T2, Mu-type opioid receptor (Homo sapiens, UniProt P35372). The test can be described thus: Agonist activity at human MOR expressed in HEK293 cell membrane assessed as inhibition of forskolin-induced cAMP accumulation by liquid scintillation counting relative to control. Format: functional, cell membranes.
T2 sequence (P35372 whole entry): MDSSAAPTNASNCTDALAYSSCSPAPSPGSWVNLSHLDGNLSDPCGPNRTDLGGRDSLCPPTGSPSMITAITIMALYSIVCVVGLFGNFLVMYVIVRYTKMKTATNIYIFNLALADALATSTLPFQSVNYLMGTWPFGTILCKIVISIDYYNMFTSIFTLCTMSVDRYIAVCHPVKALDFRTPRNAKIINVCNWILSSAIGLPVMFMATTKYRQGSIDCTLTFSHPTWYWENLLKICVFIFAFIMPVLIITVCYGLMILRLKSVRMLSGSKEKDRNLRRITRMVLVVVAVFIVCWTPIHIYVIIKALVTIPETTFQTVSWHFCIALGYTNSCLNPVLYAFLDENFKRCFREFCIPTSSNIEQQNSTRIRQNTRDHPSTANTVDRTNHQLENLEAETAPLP
Test [6] has as its target Kappa-type opioid receptor (Homo sapiens, UniProt P41145). The test can be described thus: Displacement of [3H]diprenorphine from human KOR expressed in HEK293 cell membrane by liquid scintillation counting. Format: cell membranes.
The target in test [7] is T2, Mu-type opioid receptor. Nature of the test: Agonist activity at human MOR expressed in HEK293 cell membrane assessed as inhibition of forskolin-induced cAMP accumulation by liquid scintillation counting. Format: functional, cell membranes. Put shortly: (§2)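 HEK293 cells stably expressing the μ- or δ-opioid receptor, prelabelled for 24 h with [3H]adenine. Cells treated with ligand (10 fM to 10 μM or 1 pM to 10 μM) plus 50 μM forskolin for 30 min at 37 °C. Read-out is [3H]cAMP over total [3H]adenine nucleotides by scintillation counting, given as percent of forskolin-stimulated accumulation.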

The target of test [8] is Delta-type opioid receptor (Rattus norvegicus, UniProt P33533). The test can be described thus: Displacement of [3H]deltorphin2 from DOR in rat brain homogenates by liquid scintillation counting. The format is tissue-based.
Chain of Delta-type opioid receptor (Rattus norvegicus, UniProt P33533) (P33533 whole entry): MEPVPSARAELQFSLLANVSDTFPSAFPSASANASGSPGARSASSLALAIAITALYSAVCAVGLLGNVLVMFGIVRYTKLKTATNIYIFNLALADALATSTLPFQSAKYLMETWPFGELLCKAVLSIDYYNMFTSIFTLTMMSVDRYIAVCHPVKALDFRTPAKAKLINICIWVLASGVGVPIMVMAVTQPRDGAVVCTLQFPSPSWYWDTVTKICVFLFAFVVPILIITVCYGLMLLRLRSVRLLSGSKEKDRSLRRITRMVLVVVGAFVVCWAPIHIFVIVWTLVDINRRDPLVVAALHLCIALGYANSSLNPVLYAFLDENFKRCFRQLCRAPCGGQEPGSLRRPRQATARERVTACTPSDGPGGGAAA
The target of test [9] is T3, Delta-type opioid receptor (Homo sapiens, UniProt P41143). Nature of the test: Agonist activity at human DOR expressed in HEK293 cells assessed as stimulation of ERK1/2 phosphorylation at 1 uM after 2 mins by Western blotting. Format: functional, cell-based. Put shortly: (§3)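 HEK293 cells stably expressing the μ- or δ-opioid receptor, serum-starved 16 h, then exposed to ligand at 37 °C for the indicated times. Whole lysates run on 10% SDS-PAGE and immunoblotted for phospho-ERK1/2, with the blot reprobed for total ERK as loading control. Three independent experiments.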
T3 sequence (P41143 whole entry): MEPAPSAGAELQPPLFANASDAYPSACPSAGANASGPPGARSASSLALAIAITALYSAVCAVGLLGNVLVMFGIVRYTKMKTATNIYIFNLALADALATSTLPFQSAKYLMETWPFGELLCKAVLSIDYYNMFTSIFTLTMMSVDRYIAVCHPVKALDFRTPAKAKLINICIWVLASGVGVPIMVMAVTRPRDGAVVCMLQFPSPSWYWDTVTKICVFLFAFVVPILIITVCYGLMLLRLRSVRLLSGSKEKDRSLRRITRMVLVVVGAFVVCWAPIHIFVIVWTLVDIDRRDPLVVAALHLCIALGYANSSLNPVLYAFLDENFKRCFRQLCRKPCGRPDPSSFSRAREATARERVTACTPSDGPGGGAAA

In test [10] the target is T3, Delta-type opioid receptor. Nature of the test: Agonist activity at human DOR expressed in HEK293 cell membrane assessed as inhibition of forskolin-induced cAMP accumulation by liquid scintillation counting relative to control. Format: functional, cell membranes.
For a further test, the species on record is Homo sapiens. Nature of the test: Selectivity index, ratio of Ki for human DOR to Ki for human MOR by radioligand displacement assay. Put shortly:
(§4)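 Membranes (20 μg) from HEK293 cells stably expressing μ- or δ-OR incubated with [3H]diprenorphine (3.75 nM) for 45 min at 30 °C in 50 mM Tris-HCl pH 7.5, 100 mM NaCl, 10 mM MgCl2. Nonspecific binding defined with 10 μM naloxone. Bound ligand collected by GF/C filtration and counted by liquid scintillation.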

Test [11] deals with T3, Delta-type opioid receptor. The test can be described thus: Displacement of [3H]diprenorphine from human DOR expressed in HEK293 cell membrane by liquid scintillation counting. Format: cell membranes. The essentials:
as §4

The target in test [12] is T2, Mu-type opioid receptor. The test can be described thus: Agonist activity at human MOR expressed in HEK293 cells assessed as stimulation of ERK1/2 phosphorylation at […] after 2 mins by Western blotting. The format is functional, cell-based. Put shortly:
as §3

In test [13] the target is T2, Mu-type opioid receptor. Nature of the test: Displacement of [3H]diprenorphine from human MOR expressed in HEK293 cell membrane by liquid scintillation counting. The format is cell membranes. The essentials:
as §4

The target of test [14] is T3, Delta-type opioid receptor. Nature of the test: Agonist activity at human DOR expressed in HEK293 cell membrane assessed as inhibition of forskolin-induced cAMP accumulation by liquid scintillation counting. The format is functional, cell membranes. The essentials: as §2
The species entered for the next test is Rattus norvegicus. The test can be described thus: Selectivity index, ratio of EC50 for rat brain DOR to EC50 for rat brain MOR by cAMP accumulation assay.
The target in test [15] is T2, Mu-type opioid receptor. Nature of the test: Agonist activity at human MOR expressed in HEK293 cells assessed as stimulation of ERK1/2 phosphorylation at 1 uM after 2 mins by Western blotting. The format is functional, cell-based. Put shortly: as §3

Calls of active or inactive are those of the source. The rule behind the calls is not given here. Where a SMILES comes first, the peptide text is derived from it. [ ]: non-standard residue; d: D form. Dmt = Cc1cc(O)cc(C)c1C[C@H](N)C(=O)O; dNMeA = CN[C@H](C)C(=O)O; Sar = CNCC(=O)O Some results are limits rather than exact numbers.

Chain of Opioid receptors; mu and delta (Mus musculus) (P32300 whole entry, looked up): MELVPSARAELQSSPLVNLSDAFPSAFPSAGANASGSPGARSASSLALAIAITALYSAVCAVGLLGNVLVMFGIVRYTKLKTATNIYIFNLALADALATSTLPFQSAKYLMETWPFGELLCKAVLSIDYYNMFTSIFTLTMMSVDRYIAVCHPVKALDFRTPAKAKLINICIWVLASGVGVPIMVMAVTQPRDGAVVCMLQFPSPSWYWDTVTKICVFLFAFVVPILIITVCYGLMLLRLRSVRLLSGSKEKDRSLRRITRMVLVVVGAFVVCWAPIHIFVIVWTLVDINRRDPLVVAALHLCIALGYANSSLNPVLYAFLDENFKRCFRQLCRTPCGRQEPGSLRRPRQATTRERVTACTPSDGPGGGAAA
Chain of Opioid receptors; mu and delta (Mus musculus) (P42866 whole entry, looked up): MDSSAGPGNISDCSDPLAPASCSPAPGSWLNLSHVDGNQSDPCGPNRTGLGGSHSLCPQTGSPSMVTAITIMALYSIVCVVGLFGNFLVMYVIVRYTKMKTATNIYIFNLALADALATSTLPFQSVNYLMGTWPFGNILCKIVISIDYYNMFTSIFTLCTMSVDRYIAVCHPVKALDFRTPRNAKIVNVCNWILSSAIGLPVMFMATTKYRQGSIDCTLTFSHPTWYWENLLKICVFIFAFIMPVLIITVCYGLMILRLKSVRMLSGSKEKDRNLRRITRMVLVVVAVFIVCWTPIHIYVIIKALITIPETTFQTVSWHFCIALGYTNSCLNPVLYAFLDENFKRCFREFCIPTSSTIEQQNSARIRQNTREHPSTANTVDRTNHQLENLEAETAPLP
Chain of Kappa-type opioid receptor (P41145 whole entry): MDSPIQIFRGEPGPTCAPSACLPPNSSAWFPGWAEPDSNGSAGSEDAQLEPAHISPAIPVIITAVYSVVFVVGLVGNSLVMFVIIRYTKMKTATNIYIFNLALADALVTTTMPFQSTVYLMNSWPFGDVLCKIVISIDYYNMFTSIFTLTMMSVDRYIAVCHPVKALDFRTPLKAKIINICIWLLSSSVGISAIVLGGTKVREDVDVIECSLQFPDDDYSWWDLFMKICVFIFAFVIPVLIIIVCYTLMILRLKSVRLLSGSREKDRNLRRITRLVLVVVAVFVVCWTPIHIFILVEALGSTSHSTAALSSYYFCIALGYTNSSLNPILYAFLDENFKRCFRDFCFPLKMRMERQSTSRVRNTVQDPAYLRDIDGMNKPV

With `C[C@H](C(=O)N[C@H]1Cc2ccccc2CN(CC(N)=O)C1=O)N1Cc2cc(O)ccc2C[C@H](N)C1=O`, the EC50 was determined as 5.67 ×10⁻⁷ M in test [1], 6.7 nM in test [4] and 5.17 nM at Mu-type opioid receptor [7]. The IC50 stood at 0.0208 µM at Mu-type opioid receptor [2] and 0.0178 µM in test [8]. In addition, the Activity in test [3] was determined as 14%. For the same compound, the Emax was 78% at Mu-type opioid receptor [5] and 79% in [10]. In addition, the Ki is greater than 1000 µM in test [6], 0.16 µM in test [11] and 2.7 µM on Mu-type opioid receptor [13]. The result (in test [9]; on Mu-type opioid receptor [12]) was Active. Moreover, the Ratio Ki in the test listed under Homo sapiens worked out at 0.059.
For `Cc1cc(O)cc(C)c1C[C@H](N)C(=O)N(C)[C@H](C)C(=O)N[C@H]1Cc2ccccc2CN(CC(N)=O)C1=O`, the EC50 in test [1] is 1.61 ×10⁻¹⁵ M; in [4] it was 1.3 nM; in test [14] it was 0.016 nM; on Mu-type opioid receptor [7] it was 0.00174 nM. Besides, the IC50 (on Mu-type opioid receptor [2]; in [8]) was 0.00095 µM throughout. Besides, the Activity in [3] stood at 21%. Moreover, the figures for the Emax (on Mu-type opioid receptor [5]; in test [10]) were 72% and 61%, respectively. Further, the Ki was greater than 1000 µM in [6], 0.005 µM in test [11] and 0.0148 µM on Mu-type opioid receptor [13]. In addition, the result (in test [9]; on Mu-type opioid receptor [12]) was Active. Besides, in the test listed under Homo sapiens, the Ratio Ki was found to be 0.34. The Ratio EC50 in the test listed under Rattus norvegicus was determined as 9.2.
In the case of `Cc1cc(O)cc(C)c1C[C@H](N)C(=O)N(C)[C@H](C)C(=O)N[C@@H](Cc1ccccc1)C(=O)N(C)CC(N)=O` (H-[Dmt][dNMeA]F[Sar]-NH2), the result (at Mu-type opioid receptor [15]; in [9]) was Active. Moreover, the EC50 in test [1] turned out to be 1.29 ×10⁻¹³ M; in test [4], 2.87 ×10⁻¹⁰ M; in [14] it was 4400 nM; on Mu-type opioid receptor [7], 0.079 nM. Further, the IC50 at Mu-type opioid receptor [2] amounted to 0.0003 µM; in test [8], 0.0049 µM. The Activity in test [3] is 1%. Moreover, the figures for the Emax (on Mu-type opioid receptor [5]; in test [10]) were 71% and 72%, respectively. Further, the Ki is greater than 1000 µM in [6], 0.13 µM in test [11] and 0.06 µM at Mu-type opioid receptor [13]. The Ratio Ki in the test filed under Homo sapiens was 2.2. Further, in the test listed under Rattus norvegicus, the Ratio EC50 stood at 55700.
For the compound `Cc1cc(O)cc(C)c1C[C@H](N)C(=O)N[C@H](C)C(=O)N[C@H]1Cc2ccccc2CN(CC(N)=O)C1=O`, the outcome (at Mu-type opioid receptor [15]; in [9]) was Active. For the same compound, the EC50 in [14] is 0.17 nM; at Mu-type opioid receptor [7] it was 0.0832 nM. Further, the values for the Emax (on Mu-type opioid receptor [5]; in [10]) were 78% and 66%, respectively. In addition, the Ki was greater than 1000 µM in [6], 0.018 µM in [11] and 0.17 µM at Mu-type opioid receptor [13]. Besides, the Ratio Ki in the test filed under Homo sapiens was 0.106. Further, the Ratio EC50 in the test listed under Rattus norvegicus came to 2.04.
Regarding `C[C@H](C(=O)N[C@@H](Cc1ccccc1)C(=O)N(C)CC(N)=O)N(C)C(=O)[C@@H](N)Cc1ccc(O)cc1` (H-Y[dNMeA]F[Sar]-NH2), the outcome (on Mu-type opioid receptor [15]; in test [9]) was Active. The EC50 is 5 ×10⁻¹² M in test [1], 1060 nM in test [4], 960 nM in test [14] and 3.28 nM on Mu-type opioid receptor [7]. In addition, the IC50 came to 0.0281 µM on Mu-type opioid receptor [2] and 0.0071 µM in [8]. In [3], the Activity worked out at 3%. The results for the maximal response (Emax) (at Mu-type opioid receptor [5]; in test [10]) were 77% and 74%, respectively. For the same compound, the Ki was greater than 1000 µM in test [6], greater than 10 µM in test [11] and 1.1 µM at Mu-type opioid receptor [13]. The Ratio EC50 in the test listed under Rattus norvegicus amounted to 293.
